These results are taken from ChEMBL document CHEMBL3244060, “Methotrexate analogues. 8. Synthesis and biological evaluation of bisamide derivatives as potential prodrugs” (J Med Chem, 1977).

Converted amounts (≈) assume the structure as drawn. The source made the active and inactive calls. The calls are words filed in the database; no cut-off is given here. Some results are limits rather than exact numbers.

For one data set, the system named is CCRF-CEM. In words: Cytotoxicity against human CCRF-CEM cells assessed as growth inhibition. In kind it is functional. Particulars: read-out: ID50 (the source's name).
Data set [1] in a line: Cytotoxicity against RBL cells assessed as growth inhibition. In kind it is functional. Conditions: Rattus norvegicus, read-out: ID50 (the source's name).
In a further data set the test system is Mus musculus. In words: Toxicity in mouse allografted with mouse L1210 cells at 15 to 525 mg/kg, ip qd administered every 3 days for 7 days. Format: organism-based. Also on record: dose 15-525 mg/kg, route intraperitoneal. Particulars: in vivo. The essentials: (§1)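 Mice inoculated ip with 10^5 L1210 cells on day 0. Test agents injected ip in 10% Tween 80 on days 1, 4 and 7; doses 15 to 525 mg/kg. Positive control given as disodium salt in aqueous solution. Test groups of 5, control groups of 10-15. Median survival scored; %ILS = 100 × (T − C)/C.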

Data set [2] relates to L1210. As to the kind of experiment: Antitumor activity against mouse L1210 cells allografted in mouse assessed as increase in life span at 15 to 525 mg/kg, ip qd administered every 3 days for 7 days. Format: functional, organism-based. The procedure, abridged:
as §1

Data set [3] deals with L1210. In words: Antitumor activity against mouse L1210 cells allografted in mouse assessed as median survival time at 100 mg/kg, ip qd administered every 3 days for 7 days. In kind it is functional. Particulars: route intraperitoneal. The essentials:
(§2)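 Mice were inoculated ip with 10^5 L1210 leukemia cells on day 0. Dosing was ip on days 1, 4 and 7 in 10% Tween 80, with the methotrexate disodium salt in water, over 15–525 mg/kg. Survival was recorded in days as the range and median per group, with 5 treated and 10-15 untreated controls.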

Data set [4] has as its system L1210. In words: Antitumor activity against mouse L1210 cells allografted in mouse assessed as median survival time at 200 mg/kg, ip qd administered every 3 days for 7 days. Particulars: route intraperitoneal. In kind it is functional. The procedure, abridged:
as §2

The test system of data set [5] is L1210. As to the kind of experiment: Antitumor activity against mouse L1210 cells allografted in mouse assessed as increase in life span at 150 mg/kg, ip qd administered every 3 days for 7 days relative to control. Format: functional. Conditions: route intraperitoneal. The essentials:
(§3)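 L1210 cells (10^5) implanted ip in mice on day 0. Compounds given ip in 10% Tween 80 on days 1, 4 and 7, at doses from 15 to 525 mg/kg. Methotrexate was given as the disodium salt in aqueous solution. Groups had 5 treated and 10-15 control animals. %ILS = 100 × (T − C)/C, where T and C are median survival days of treated and control mice.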

Data set [6] concerns L1210. As to the kind of experiment: Antitumor activity against mouse L1210 cells allografted in mouse assessed as median survival time at 25 mg/kg, ip qd administered every 3 days for 7 days. Conditions: route intraperitoneal. In kind it is functional. The procedure, abridged: as §2
The next data set deals with Serum. As to the kind of experiment: Prodrug conversion in rat whole serum assessed as formation of methotrexate at 0.006 g measured up to 24 hrs by TLC analysis. In kind it is ADME. The essentials: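 Fresh rat serum 0.9 mL plus compound 0.006 g in 0.1 mL Me2SO, incubated at 37 °C with gentle shaking for up to 24 h. Cooled on ice, diluted 1.5-fold with methanol to precipitate protein, centrifuged. Supernatant run on fluorescent cellulose TLC developed with 0.5 M phosphate buffer pH 7.4 to detect parent compound and metabolites.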

Data set [7] relates to L1210. In words: Antitumor activity against mouse L1210 cells allografted in mouse assessed as increase in life span at 100 mg/kg, ip qd administered every 3 days for 7 days relative to control. In kind it is functional. Conditions: route intraperitoneal. The essentials:
as §3

Data set [8] relates to L1210. In words: Antitumor activity against mouse L1210 cells allografted in mouse assessed as increase in life span at 50 mg/kg, ip qd administered every 3 days for 7 days relative to control. Format: functional. Particulars: route intraperitoneal. The essentials:
as §3

Data set [9] concerns L1210. As to the kind of experiment: Antitumor activity against mouse L1210 cells allografted in mouse assessed as median survival time at 150 mg/kg, ip qd administered every 3 days for 7 days. In kind it is functional. Particulars: route intraperitoneal. The essentials: as §2
Data set [10] relates to L1210. In words: Antitumor activity against mouse L1210 cells allografted in mouse assessed as increase in life span at 25 mg/kg, ip qd administered every 3 days for 7 days relative to control. Format: functional. Particulars: route intraperitoneal. The procedure, abridged: as §3
The test system of data set [11] is L1210. In words: Antitumor activity against mouse L1210 cells allografted in mouse assessed as median survival time at 50 mg/kg, ip qd administered every 3 days for 7 days. In kind it is functional. Conditions: route intraperitoneal. The essentials:
as §2

In data set [12] the test system is L1210. As to the kind of experiment: Antitumor activity against mouse L1210 cells allografted in mouse assessed as median survival time at 400 mg/kg, ip qd administered every 3 days for 7 days. Format: functional. Particulars: route intraperitoneal. The essentials:
as §2

For another data set, the system named is Plasma. As to the kind of experiment: Prodrug conversion in mouse plasma assessed as formation of methotrexate at 100 mg/kg, ip measured after 6 to 24 hrs by TLC analysis. Conditions: in vivo. Also on record: dose 100 mg/kg, route intraperitoneal. In kind it is ADME, organism-based. The procedure, abridged: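 Normal mice received a single ip dose of 100 mg/kg in 10% Tween 80. One animal was killed at 6 h and one at 24 h. Blood was taken by ocular puncture with a heparinized syringe and the red cells spun down. Plasma 0.2 mL was cooled on ice and diluted with methanol 0.4 mL to precipitate protein, then centrifuged. Analysed by cellulose TLC developed in 0.5 M phosphate buffer pH 7.4.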

The subject of data set [13] is L1210. In words: Antitumor activity against mouse L1210 cells allografted in mouse assessed as increase in life span at 400 mg/kg, ip qd administered every 3 days for 7 days relative to control. Conditions: route intraperitoneal. Format: functional. The essentials: as §3
In data set [14] the test system is L1210. As to the kind of experiment: Antitumor activity against mouse L1210 cells allografted in mouse assessed as increase in life span at 200 mg/kg, ip qd administered every 3 days for 7 days relative to control. Format: functional. Conditions: route intraperitoneal. The procedure, abridged:
as §3

The subject of a further data set is Liver. In words: Prodrug conversion in mouse liver assessed as formation of methotrexate at 100 mg/kg, ip measured after 6 to 24 hrs by TLC analysis. Format: ADME, organism-based. The arrangement: dose 100 mg/kg, route intraperitoneal. Particulars: in vivo.

Consider `CN(Cc1cnc2nc(N)nc(N)c2n1)c1ccc(C(=O)N[C@@H](CCC(=O)NCCCO)C(=O)NCCCO)cc1`, for which the IC50 in the data set on CCRF-CEM is greater than 10 µg/mL.
Regarding `CN(Cc1cnc2nc(N)nc(N)c2n1)c1ccc(C(=O)N[C@@H](CCC(=O)NC2CCCCC2)C(=O)NC2CCCCC2)cc1`, the IC50 in data set [1] worked out at 0.22 µg/mL (≈ 0.357 µM); in the data set with CCRF-CEM, 1 µg/mL (≈ 1.62 µM). Moreover, in the data set with Mus musculus, the Activity entry was “Toxic”. Also, in the data set on L1210 [2], the outcome was inactive.
Take `CN(Cc1cnc2nc(N)nc(N)c2n1)c1ccc(C(=O)N[C@@H](CCC(N)=O)C(N)=O)cc1`: the IC50 with CCRF-CEM is greater than 10 µg/mL.
On the same count and under the same terms, the figure for `CCCCCCNC(=O)CC[C@H](NC(=O)c1ccc(N(C)Cc2cnc3nc(N)nc(N)c3n2)cc1)C(=O)NCCCCCC` is 10 µg/mL (≈ 16.1 µM).
Consider `CN(Cc1cnc2nc(N)nc(N)c2n1)c1ccc(C(=O)N[C@@H](CCC(=O)N2CCCC2)C(=O)N2CCCC2)cc1`, for which, in the data set on Mus musculus, the Activity result is “Toxic”. Moreover, the result in the data set with L1210 [2] was inactive.
On to `CCCCNC(=O)CC[C@H](NC(=O)c1ccc(N(C)Cc2cnc3nc(N)nc(N)c3n2)cc1)C(=O)NCCCC`, for which the IC50 in the data set on CCRF-CEM is greater than 10 µg/mL.
Consider `CN(C)CCNC(=O)CC[C@H](NC(=O)c1ccc(N(C)Cc2cnc3nc(N)nc(N)c3n2)cc1)C(=O)NCCN(C)C`, for which the IC50 in the data set on CCRF-CEM was greater than 10 µg/mL.
On the same count and under the same terms, the figure for `CCC(C)NC(=O)CC[C@H](NC(=O)c1ccc(N(C)Cc2cnc3nc(N)nc(N)c3n2)cc1)C(=O)NC(C)CC` (some centres undefined) is greater than 10 µg/mL.
Consider `CN(Cc1cnc2nc(N)nc(N)c2n1)c1ccc(C(=O)N[C@@H](CCC(=O)NCc2ccccc2)C(=O)NCc2ccccc2)cc1`, for which the IC50 in [1] came to 2.5 µg/mL (≈ 3.95 µM); in the data set on CCRF-CEM it was 7.6 µg/mL (≈ 12 µM). The MST with L1210 [3] amounted to 13 days; with L1210 [4], 9 days; with L1210 [6], 12 days; in the data set with L1210 [9], 15 days; in the data set with L1210 [11], 13 days; with L1210 [12], 8 days. Besides, in the data set on L1210 [5], the ILS at 150 mg/kg is 66%. The Drug metabolism entry was “metabolite_notdetected” in the data set with Serum, “metabolite_detected” in the data set on Plasma and “metabolite_detected” with Liver. Further, the ILS at 100 mg/kg in the data set on L1210 [7] worked out at 44%. Also, the ILS at 50 mg/kg in the data set on L1210 [8] was found to be 44%. Moreover, the ILS at 25 mg/kg in the data set on L1210 [10] was 33%. Also, the ILS at 400 mg/kg in the data set with L1210 [13] was -11%. Moreover, the ILS at 200 mg/kg in the data set with L1210 [14] was found to be 0%.
